# Measurements reported in ChEMBL document CHEMBL1137460, “Fluorinated pyrazole acids are agonists of the high affinity niacin receptor GPR109a” (Bioorg Med Chem Lett, 2007).
# The source made the active and inactive calls. The rule behind the calls is not given here.
# What was measured:
# [1] = target: T1, Hydroxycarboxylic acid receptor 3 (Homo sapiens, UniProt P49019); test: Agonist activity at human GPR109b […] assessed as decrease in intracellular cAMP level upto 50 uM by HTRF assay; type: functional, cell-based
# T1 sequence (P49019 whole entry): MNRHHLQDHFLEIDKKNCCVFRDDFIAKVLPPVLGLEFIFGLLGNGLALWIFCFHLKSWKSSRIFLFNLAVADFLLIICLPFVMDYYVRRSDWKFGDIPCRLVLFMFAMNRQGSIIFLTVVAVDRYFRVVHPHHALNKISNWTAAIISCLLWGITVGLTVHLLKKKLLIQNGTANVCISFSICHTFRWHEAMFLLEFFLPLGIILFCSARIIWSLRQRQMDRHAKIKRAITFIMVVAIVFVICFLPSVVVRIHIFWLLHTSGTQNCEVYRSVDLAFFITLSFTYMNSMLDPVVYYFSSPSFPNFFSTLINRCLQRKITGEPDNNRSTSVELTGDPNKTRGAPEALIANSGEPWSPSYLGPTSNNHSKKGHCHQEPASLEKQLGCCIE
# [2] = target: T1, Hydroxycarboxylic acid receptor 3; test: Agonist activity at human GPR109b expressed in human adipocytes assessed as decrease in intracellular cAMP level by HTRF assay; type: functional, cell-based
# Summary of the method: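 Whole-cell cAMP Dynamic2 HTRF assay at GPR109b. Results are given as pEC50, the negative log of molar EC50, with log SD errors and n in parentheses. Compounds with no response are marked not active. Efficacy is judged relative to niacin.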
# Rattus norvegicus [3] = test: Reduction in 4-fluoro-5-methyl-pyrazole-3-carboxylic acid-induced plasma free fatty acid level in fasted male Sprague-Dawley rat at 1 mg/kg; type: functional, organism-based; set-up: dose 1 mg/kg
# Summary of the method: (§1)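 Fasted male Sprague–Dawley rats dosed orally at 0.1, 1 or 10 mg/kg. Plasma free fatty acid levels are followed over time, with 10 mg/kg oral niacin as the comparator.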
# Rattus norvegicus [4] = test: Reduction in 4-fluoro-5-methyl-pyrazole-3-carboxylic acid-induced plasma free fatty acid level in fasted male Sprague-Dawley rat at 10 mg/kg; type: functional, organism-based; set-up: dose 10 mg/kg; summary of the method: as §1
# Mus musculus = test: Effect on cutaneous flushing response in C57BL/6 mouse at 100 mg/kg; type: functional, organism-based; set-up: dose 100 mg/kg
# Summary of the method: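 Male C57 Bl/6 mice given 100 mg/kg. Cutaneous vasodilation is measured as a surrogate for flushing.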
Activity [1],Activity [2],Structure (SMILES),other results
inactive,inactive,CCCCc1[nH]nc(C(=O)O)c1F,–
–,–,CCCc1cc(-c2nnn[nH]2)n[nH]1,EC50 ([2]; read-out: EC50): 860 µM; EC50 ([2]; read-out: Log EC50 (converted)): 0.724 µM
inactive,inactive,CCCCc1[nH]nc(-c2nnn[nH]2)c1F,–
inactive,inactive,CCCc1cc(C(=O)O)n[nH]1,–
inactive,inactive,Cc1[nH]nc(-c2nnn[nH]2)c1F,–
inactive,inactive,Fc1c(-c2nnn[nH]2)n[nH]c1C1CC1,–
inactive,inactive,Cc1cc(C(=O)O)n[nH]1,–
inactive,inactive,Cc1[nH]nc(C(=O)O)c1Cl,–
inactive,–,CC(C)c1cc(-c2nnn[nH]2)n[nH]1,–
–,–,CCCCc1cc(C(=O)O)n[nH]1,EC50 ([2]; read-out: Log EC50 (converted)): 11.7 µM
inactive,inactive,O=C(O)c1cc(C2CCC2)n[nH]1,–
inactive,–,Cc1cc(-c2nnn[nH]2)n[nH]1,–
–,–,CCc1[nH]nc(-c2nnn[nH]2)c1F,EC50 ([2]; read-out: Log EC50 (converted)): 12.3 µM
–,–,CCCCc1cc(-c2nnn[nH]2)n[nH]1,EC50 ([2]; read-out: Log EC50 (converted)): 7.59 µM
inactive,inactive,CCc1[nH]nc(C(=O)O)c1F,–
inactive,inactive,Cc1[nH]nc(C(=O)O)c1F,Activity (Rattus norvegicus [3]): Active; Activity (Rattus norvegicus [4]): Active; Activity (Mus musculus): Active
–,–,c1c(-c2nnn[nH]2)n[nH]c1C1CC1,EC50 ([2]; read-out: EC50): 3.6 µM; EC50 ([2]; read-out: Log EC50 (converted)): 3.24 µM
inactive,inactive,CCc1cc(C(=O)O)[nH]n1,–
–,–,O=C(O)c1cccnc1 [NIACIN],EC50 ([2]; read-out: Log EC50 (converted)): 75.9 µM
inactive,inactive,O=C(O)c1cc(C2CC2)n[nH]1,–
inactive,inactive,O=C(O)c1cc[nH]n1,–
inactive,inactive,O=C(O)c1n[nH]c(C2CC2)c1F,–
–,–,CC(C)c1cc(C(=O)O)n[nH]1,EC50 ([2]; read-out: Log EC50 (converted)): 41.7 µM
inactive,inactive,CCCCc1[nH]nc(C(=O)O)c1Br,–
inactive,inactive,CCc1[nH]nc(C(=O)O)c1C,–
–,–,CCCCCc1cc(C(=O)O)[nH]n1,EC50 ([2]; read-out: Log EC50 (converted)): 18.6 µM

Structure (SMILES),Activity [1],Activity [2],other results
c1cc(-c2nnn[nH]2)n[nH]1,inactive,–,–
